Measurements as given in ChEMBL document CHEMBL1124451, “[(1H-imidazol-1-yl)methyl]- and [(3-pyridinyl)methyl]pyrroles as thromboxane synthetase inhibitors” (J Med Chem, 1989).
pIC50: −log10 of the molar value.

What was measured:
Homo sapiens [1] = species: Homo sapiens; assay: Relative potency to inhibit ADP-induced aggregation of human platelet rich plasma compared to that of dazoxiben, in vitro using pig aortal microsomes.; assay type: functional; details: Aorta
Homo sapiens [2] = species: Homo sapiens; assay: In vitro inhibition of ADP-induced aggregation of human platelet rich plasma in the presence of pig aortal microsomes.; assay type: functional; details: Aorta
In short: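 Human citrated blood (0.38% citrate final), PRP by centrifugation at 200g, room temperature. Drug added to 1.0 mL PRP, 2 min at 37 °C with stirring (500 rpm), then pig aortal microsomes 3 min; microsome amount set by the dazoxiben standard. Aggregation induced by 5 μM ADP (final), read turbidimetrically.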

[3] = target: T1, Thromboxane-A synthase (Homo sapiens) (UniProt P24557); assay: Relative potency of thromboxane A2 synthetase as reduced ADP-induced aggregation of human platelet rich plasma compared to dazoxiben; assay type: functional, cell-free
T1 sequence (whole entry): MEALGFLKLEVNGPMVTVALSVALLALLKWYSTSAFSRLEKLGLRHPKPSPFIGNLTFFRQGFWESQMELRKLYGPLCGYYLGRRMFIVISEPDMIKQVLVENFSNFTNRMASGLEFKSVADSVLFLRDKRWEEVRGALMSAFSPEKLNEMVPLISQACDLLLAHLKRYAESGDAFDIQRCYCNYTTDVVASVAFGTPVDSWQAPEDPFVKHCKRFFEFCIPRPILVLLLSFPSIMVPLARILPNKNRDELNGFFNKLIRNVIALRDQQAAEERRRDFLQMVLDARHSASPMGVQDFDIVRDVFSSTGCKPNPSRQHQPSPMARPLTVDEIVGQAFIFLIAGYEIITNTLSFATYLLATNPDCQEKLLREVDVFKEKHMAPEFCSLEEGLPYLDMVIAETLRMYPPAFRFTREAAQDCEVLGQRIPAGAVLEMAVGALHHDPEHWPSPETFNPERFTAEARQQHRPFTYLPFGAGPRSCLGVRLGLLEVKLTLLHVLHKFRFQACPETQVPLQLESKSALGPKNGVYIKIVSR

Rattus norvegicus = assay: Effect of perorally administered compound on systolic blood pressure and proteinuria was studied with a 5/6 renal ablated rat as a model of progressive injury; assay type: functional, Artery
In short: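 Male Munich Wistar rats (200-270 g) with 5/6 renal ablation were dosed in drinking water from 1 week post-surgery at 68, 205 or 410 mg/kg/day; controls received water. Conscious systolic pressure measured weekly by tail cuff. 24-h urinary protein measured every 2 weeks by the sulfosalicylic acid method.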

pIC50 (Homo sapiens [2]) | Relative potency [3] | SMILES | Relative potency (Homo sapiens [1]) | ED (Rattus norvegicus) [mg/kg]
5.49 |  | CCOC(=O)/C(C)=C\c1cc(Cc2cccnc2)n(C(C)(C)C)c1 | 0.59 | 
5.74 |  | CCOC(=O)/C(C)=C/c1cc(Cn2ccnc2)n(C)c1 | 1.1 | 
4.49 |  | CCOC(=O)/C(C)=C\c1ccc(Cc2cccnc2)n1C(C)C | 0.06 | 
 | 0.22 | COC(=O)[C@@H]1CC1c1ccc(Cn2ccnc2)n1C (stereo partly specified) |  | 
5.09 |  | CCOC(=O)/C(C)=C\c1ccc(Cn2ccnc2)[nH]1 | 0.31 | 
 | 1.3 | C/C(=C\c1cc(Cn2ccnc2)n(C)c1)C(=O)O |  | 
 |  | CCOC(=O)[C@H](CCc1ccccc1)N[C@@H](C)C(=O)N1CCC[C@H]1C(=O)O |  | 4
